1 compound from ChEMBL document CHEMBL3745647, “Design, synthesis and biological evaluation of pyrazolyl-nitroimidazole derivatives as potential EGFR/HER-2 kinase inhibitors” (Bioorg Med Chem Lett, 2016) can be followed below.

In data set [1] the target is Epidermal growth factor receptor (Homo sapiens, UniProt P00533). The experiment in a line: Inhibition of His-tagged EGFR cytoplasmic domain (645-1186 aa) (unknown origin) assessed as inhibition of autophosphorylation by TR-fluorometry. To be noted: read-out: IC50.
The subject of data set [2] is MCF7. The experiment in a line: Antiproliferative activity against human MCF7 cells after 12 hrs by MTT assay. Type of data set: functional, cell-based. To be noted: MCF7, 12 h. For orientation: Tetrazolium dyes change colour on reduction, which living cells bring about.
The test system of data set [3] is HeLa. The data set can be described thus: Induction of apoptosis in human HeLa cells assessed as viable cells at 0.26 uM after 48 hrs by annexin-V-FITC/PI staining based flow cytometry (reference value: 86.8%). Type of data set: functional. Particulars: read-out: Activity. The essentials: (§1)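 HeLa cells treated at 0.13, 0.26, 0.52 or 1.04 µM for 48 h, then collected and stained with annexin V-FITC/PI for flow cytometry. Early apoptotic cells are annexin V+/PI− (lower right quadrant) and late apoptotic cells are annexin V+/PI+ (upper right quadrant). Data are mean ± S.E.M. of three independent experiments.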
For orientation: In flow cytometry, cells or beads pass a laser one at a time.

Data set [4] relates to HeLa. The data set can be described thus: Induction of apoptosis in human HeLa cells assessed as viable cells at 0.13 uM after 48 hrs by annexin-V-FITC/PI staining based flow cytometry (reference value: 86.8%). Type of data set: functional. Particulars: read-out: Activity. Put shortly:
as §1

In data set [5] the test system is HeLa. The data set can be described thus: Induction of apoptosis in human HeLa cells assessed as early apoptotic cells at 0.52 uM after 48 hrs by annexin-V-FITC/PI staining based flow cytometry (reference value: 0.889%). It counts as functional. The essentials:
as §1

Data set [6] has as its system HeLa. The experiment in a line: Induction of apoptosis in human HeLa cells assessed as viable cells at 1.04 uM after 48 hrs by annexin-V-FITC/PI staining based flow cytometry (reference value: 86.8%). Type of data set: functional. Particulars: read-out: Activity. Put shortly: as §1
In data set [7] the target is Receptor tyrosine-protein kinase erbB-2 (Homo sapiens, UniProt P04626). The data set can be described thus: Inhibition of His-tagged human HER-2 cytoplasmic domain (676-1245 aa) (unknown origin) assessed as inhibition of autophosphorylation by TR-fluorometry.
The test system of data set [8] is HeLa. The data set can be described thus: Induction of apoptosis in human HeLa cells assessed as early apoptotic cells at 0.26 uM after 48 hrs by annexin-V-FITC/PI staining based flow cytometry (reference value: 0.889%). It counts as functional. The essentials: as §1
For data set [9], the system named is HeLa. The data set can be described thus: Induction of apoptosis in human HeLa cells assessed as late apoptotic cells at 0.13 uM after 48 hrs by annexin-V-FITC/PI staining based flow cytometry (reference value: 8.52%). It counts as functional. The essentials: as §1
In data set [10] the test system is HepG2. The experiment in a line: Antiproliferative activity against human HepG2 cells after 12 hrs by MTT assay. It counts as functional, cell-based. Particulars: HepG2, 12 h.
For data set [11], the system named is HeLa. The data set can be described thus: Induction of apoptosis in human HeLa cells assessed as early apoptotic cells at 0.13 uM after 48 hrs by annexin-V-FITC/PI staining based flow cytometry (reference value: 0.889%). Type of data set: functional. The essentials: as §1
The subject of data set [12] is HeLa. The experiment in a line: Induction of apoptosis in human HeLa cells assessed as necrotic cells at 0.26 uM after 48 hrs by annexin-V-FITC/PI staining based flow cytometry (reference value: 3.82%). It counts as functional. Put shortly: as §1
The nature of data set [13]: Cytotoxicity against human HEK293T cells for 24 hrs by MTT assay. It counts as cell-based, HEK-293T. The essentials:
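293T human kidney epithelial cells exposed to multiple concentrations and viability read by MTT.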

Data set [14] deals with HeLa. The data set can be described thus: Induction of apoptosis in human HeLa cells after 48 hrs by annexin-V-FITC/PI staining based flow cytometry. Type of data set: functional, cell-based. Put shortly: as §1
Data set [15] relates to HeLa. The data set can be described thus: Induction of apoptosis in human HeLa cells assessed as late apoptotic cells at 0.52 uM after 48 hrs by annexin-V-FITC/PI staining based flow cytometry (reference value: 8.52%). It counts as functional. Put shortly: as §1
The test system of data set [16] is HeLa. The experiment in a line: Induction of apoptosis in human HeLa cells assessed as late apoptotic cells at 0.26 uM after 48 hrs by annexin-V-FITC/PI staining based flow cytometry (reference value: 8.52%). Type of data set: functional. Put shortly: as §1
In data set [17] the test system is HeLa. The data set can be described thus: Induction of apoptosis in human HeLa cells assessed as early apoptotic cells at 1.04 uM after 48 hrs by annexin-V-FITC/PI staining based flow cytometry (reference value: 0.889%). Type of data set: functional. The essentials:
as §1

The test system of data set [18] is HeLa. The experiment in a line: Induction of apoptosis in human HeLa cells assessed as necrotic cells at 0.52 uM after 48 hrs by annexin-V-FITC/PI staining based flow cytometry (reference value: 3.82%). It counts as functional. Put shortly:
as §1

Data set [19] concerns HeLa. The data set can be described thus: Induction of apoptosis in human HeLa cells assessed as necrotic cells at 1.04 uM after 48 hrs by annexin-V-FITC/PI staining based flow cytometry (reference value: 3.82%). Type of data set: functional. Put shortly: as §1
The subject of data set [20] is HeLa. The experiment in a line: Antiproliferative activity against human HeLa cells after 12 hrs by MTT assay. It counts as functional, cell-based.
Data set [21] concerns HeLa. The experiment in a line: Induction of apoptosis in human HeLa cells assessed as necrotic cells at 0.13 uM after 48 hrs by annexin-V-FITC/PI staining based flow cytometry (reference value: 3.82%). Type of data set: functional. The essentials:
as §1

Data set [22] can be described thus: Antiproliferative activity against mouse B16F10 cells after 12 hrs by MTT assay. To be noted: B16-F10, 12 h. Type of data set: functional, cell-based.
For data set [23], the system named is HeLa. The data set can be described thus: Induction of apoptosis in human HeLa cells assessed as late apoptotic cells at 1.04 uM after 48 hrs by annexin-V-FITC/PI staining based flow cytometry (reference value: 8.52%). It counts as functional. Put shortly: as §1
Data set [24] has as its system HeLa. The experiment in a line: Induction of apoptosis in human HeLa cells assessed as viable cells at 0.52 uM after 48 hrs by annexin-V-FITC/PI staining based flow cytometry (reference value: 86.8%). Type of data set: functional. To be noted: read-out: Activity. Put shortly:
as §1

Receptor tyrosine-protein kinase erbB-2, sequence (P04626 whole entry, the tested form may be a part): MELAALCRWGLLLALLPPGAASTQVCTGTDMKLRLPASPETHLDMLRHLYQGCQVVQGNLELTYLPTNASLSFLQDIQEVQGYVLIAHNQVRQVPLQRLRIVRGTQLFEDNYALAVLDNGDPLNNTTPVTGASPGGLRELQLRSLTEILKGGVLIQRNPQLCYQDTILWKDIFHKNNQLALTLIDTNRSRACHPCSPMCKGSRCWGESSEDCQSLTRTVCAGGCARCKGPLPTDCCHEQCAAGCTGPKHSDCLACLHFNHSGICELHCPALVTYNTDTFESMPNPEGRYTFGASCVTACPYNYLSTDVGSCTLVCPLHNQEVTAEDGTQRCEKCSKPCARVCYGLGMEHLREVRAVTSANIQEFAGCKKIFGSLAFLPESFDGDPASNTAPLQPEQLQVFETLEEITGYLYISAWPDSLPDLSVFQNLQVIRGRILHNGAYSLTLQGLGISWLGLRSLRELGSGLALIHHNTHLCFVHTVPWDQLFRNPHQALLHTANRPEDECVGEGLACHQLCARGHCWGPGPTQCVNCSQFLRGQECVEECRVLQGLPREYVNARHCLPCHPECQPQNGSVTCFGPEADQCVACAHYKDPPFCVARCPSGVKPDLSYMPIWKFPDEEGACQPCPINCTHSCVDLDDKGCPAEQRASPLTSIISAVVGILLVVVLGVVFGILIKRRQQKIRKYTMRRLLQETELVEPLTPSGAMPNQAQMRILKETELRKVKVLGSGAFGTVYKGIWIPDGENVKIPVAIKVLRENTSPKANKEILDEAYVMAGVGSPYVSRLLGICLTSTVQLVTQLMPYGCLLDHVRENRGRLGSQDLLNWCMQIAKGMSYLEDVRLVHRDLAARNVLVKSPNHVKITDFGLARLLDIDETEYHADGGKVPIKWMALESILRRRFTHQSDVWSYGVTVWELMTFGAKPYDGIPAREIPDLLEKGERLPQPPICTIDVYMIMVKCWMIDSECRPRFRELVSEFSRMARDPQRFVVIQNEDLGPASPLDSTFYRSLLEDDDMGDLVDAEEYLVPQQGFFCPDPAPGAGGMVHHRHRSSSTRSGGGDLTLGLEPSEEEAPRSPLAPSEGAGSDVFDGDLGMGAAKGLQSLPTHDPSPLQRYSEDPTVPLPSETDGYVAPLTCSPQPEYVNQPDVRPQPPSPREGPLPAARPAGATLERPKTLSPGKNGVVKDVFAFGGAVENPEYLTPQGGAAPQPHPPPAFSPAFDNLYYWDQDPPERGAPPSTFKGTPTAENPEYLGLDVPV
Epidermal growth factor receptor, sequence (P00533 whole entry, the tested form may be a part): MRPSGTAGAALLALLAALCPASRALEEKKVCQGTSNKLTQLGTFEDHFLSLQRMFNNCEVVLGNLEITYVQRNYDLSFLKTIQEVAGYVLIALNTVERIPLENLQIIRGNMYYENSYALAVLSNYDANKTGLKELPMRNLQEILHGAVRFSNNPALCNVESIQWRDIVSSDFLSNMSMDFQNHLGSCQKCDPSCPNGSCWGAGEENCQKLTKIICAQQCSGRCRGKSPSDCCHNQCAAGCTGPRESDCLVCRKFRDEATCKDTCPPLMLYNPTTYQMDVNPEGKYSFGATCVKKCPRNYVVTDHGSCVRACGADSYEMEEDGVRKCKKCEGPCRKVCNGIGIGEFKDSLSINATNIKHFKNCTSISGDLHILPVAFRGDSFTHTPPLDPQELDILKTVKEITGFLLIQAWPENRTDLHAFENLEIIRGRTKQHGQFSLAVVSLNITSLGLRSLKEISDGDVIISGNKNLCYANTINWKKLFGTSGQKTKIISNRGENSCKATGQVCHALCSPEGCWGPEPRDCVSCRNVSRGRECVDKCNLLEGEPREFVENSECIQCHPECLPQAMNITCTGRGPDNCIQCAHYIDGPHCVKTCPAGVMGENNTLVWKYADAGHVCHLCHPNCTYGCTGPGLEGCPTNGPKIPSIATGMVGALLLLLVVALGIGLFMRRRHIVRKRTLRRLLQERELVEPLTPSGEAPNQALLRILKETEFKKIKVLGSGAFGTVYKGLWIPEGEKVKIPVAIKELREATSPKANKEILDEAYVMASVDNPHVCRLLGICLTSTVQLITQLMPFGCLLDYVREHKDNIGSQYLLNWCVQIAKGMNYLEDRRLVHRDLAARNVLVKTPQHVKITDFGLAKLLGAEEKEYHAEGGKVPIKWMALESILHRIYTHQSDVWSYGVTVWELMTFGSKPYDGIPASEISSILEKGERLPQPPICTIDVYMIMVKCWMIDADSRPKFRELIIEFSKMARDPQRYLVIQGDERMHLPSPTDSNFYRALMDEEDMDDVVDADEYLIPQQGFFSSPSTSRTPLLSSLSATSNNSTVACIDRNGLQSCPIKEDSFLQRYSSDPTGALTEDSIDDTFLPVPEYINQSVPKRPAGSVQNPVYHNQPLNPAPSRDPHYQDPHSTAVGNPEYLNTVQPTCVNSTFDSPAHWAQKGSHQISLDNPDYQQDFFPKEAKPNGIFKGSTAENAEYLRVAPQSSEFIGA

Usually IC50 stands for the concentration that inhibits the measured activity by half. Usually CC50 stands for the concentration giving 50% cytotoxicity. Read a low CC50 as harm at low concentration. Regarding `CC(=O)N1N=C(c2ccc(C(F)(F)F)cc2)CC1c1ccc(C(=O)OCCn2c([N+](=O)[O-])cnc2C)cc1` (centres undefined), the IC50 worked out at 260 nM in data set [1]; 960 nM in data set [2]; 510 nM in data set [7]; 330 nM in data set [10]; 130 nM in [20]; 190 nM in data set [22]. Also, the viability at 0.26 µM in data set [3] was determined as 50.7%. The viability at 0.13 µM in [4] worked out at 73.9%. The Activity in [5] was 36.2%; in [8], 26.7%; in data set [9], 20.5%; in data set [11], 3.72%; in [12], 0.688%; in data set [14], “Dose-dependent effect”. Moreover, the Activity in data set [15] came out at 20.7%; in data set [16], 21.9%; in data set [17], 54.2%; in data set [18] it was 0.988%; in data set [19], 0.43%; in [21] it was 1.88%. In data set [23], the Activity was 26.7%. The viability at 1.04 µM in data set [6] worked out at 18.6%. This compound also registered a CC50 at 24 h in data set [13] of 98900 nM. Besides, the viability at 0.52 µM in [24] is 42.1%.
